Article PMC11892687 (Bioorganic & medicinal chemistry letters, 2017)

Columns and labels:
HEK293 = assay: Cell Titer Glo cell viability assay HEK293; type: cell-based; settings: Homo sapiens, HEK293, 72 h, read-out: HEK293 IC50
In short: (§1)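 Cells from a human cancer line panel were treated with the test compound across a dose-response series.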

PC3 = assay: Cell Titer Glo cell viability assay PC3; type: cell-based; settings: Homo sapiens, PC-3, 72 h, read-out: PC3 IC50
In short: as §1

LRRK2 = LRRK2 (Homo sapiens, UniProt Q5S007); assay: Biochemical assay LRRK2
LRRK2, sequence (Q5S007 whole entry, species assumed): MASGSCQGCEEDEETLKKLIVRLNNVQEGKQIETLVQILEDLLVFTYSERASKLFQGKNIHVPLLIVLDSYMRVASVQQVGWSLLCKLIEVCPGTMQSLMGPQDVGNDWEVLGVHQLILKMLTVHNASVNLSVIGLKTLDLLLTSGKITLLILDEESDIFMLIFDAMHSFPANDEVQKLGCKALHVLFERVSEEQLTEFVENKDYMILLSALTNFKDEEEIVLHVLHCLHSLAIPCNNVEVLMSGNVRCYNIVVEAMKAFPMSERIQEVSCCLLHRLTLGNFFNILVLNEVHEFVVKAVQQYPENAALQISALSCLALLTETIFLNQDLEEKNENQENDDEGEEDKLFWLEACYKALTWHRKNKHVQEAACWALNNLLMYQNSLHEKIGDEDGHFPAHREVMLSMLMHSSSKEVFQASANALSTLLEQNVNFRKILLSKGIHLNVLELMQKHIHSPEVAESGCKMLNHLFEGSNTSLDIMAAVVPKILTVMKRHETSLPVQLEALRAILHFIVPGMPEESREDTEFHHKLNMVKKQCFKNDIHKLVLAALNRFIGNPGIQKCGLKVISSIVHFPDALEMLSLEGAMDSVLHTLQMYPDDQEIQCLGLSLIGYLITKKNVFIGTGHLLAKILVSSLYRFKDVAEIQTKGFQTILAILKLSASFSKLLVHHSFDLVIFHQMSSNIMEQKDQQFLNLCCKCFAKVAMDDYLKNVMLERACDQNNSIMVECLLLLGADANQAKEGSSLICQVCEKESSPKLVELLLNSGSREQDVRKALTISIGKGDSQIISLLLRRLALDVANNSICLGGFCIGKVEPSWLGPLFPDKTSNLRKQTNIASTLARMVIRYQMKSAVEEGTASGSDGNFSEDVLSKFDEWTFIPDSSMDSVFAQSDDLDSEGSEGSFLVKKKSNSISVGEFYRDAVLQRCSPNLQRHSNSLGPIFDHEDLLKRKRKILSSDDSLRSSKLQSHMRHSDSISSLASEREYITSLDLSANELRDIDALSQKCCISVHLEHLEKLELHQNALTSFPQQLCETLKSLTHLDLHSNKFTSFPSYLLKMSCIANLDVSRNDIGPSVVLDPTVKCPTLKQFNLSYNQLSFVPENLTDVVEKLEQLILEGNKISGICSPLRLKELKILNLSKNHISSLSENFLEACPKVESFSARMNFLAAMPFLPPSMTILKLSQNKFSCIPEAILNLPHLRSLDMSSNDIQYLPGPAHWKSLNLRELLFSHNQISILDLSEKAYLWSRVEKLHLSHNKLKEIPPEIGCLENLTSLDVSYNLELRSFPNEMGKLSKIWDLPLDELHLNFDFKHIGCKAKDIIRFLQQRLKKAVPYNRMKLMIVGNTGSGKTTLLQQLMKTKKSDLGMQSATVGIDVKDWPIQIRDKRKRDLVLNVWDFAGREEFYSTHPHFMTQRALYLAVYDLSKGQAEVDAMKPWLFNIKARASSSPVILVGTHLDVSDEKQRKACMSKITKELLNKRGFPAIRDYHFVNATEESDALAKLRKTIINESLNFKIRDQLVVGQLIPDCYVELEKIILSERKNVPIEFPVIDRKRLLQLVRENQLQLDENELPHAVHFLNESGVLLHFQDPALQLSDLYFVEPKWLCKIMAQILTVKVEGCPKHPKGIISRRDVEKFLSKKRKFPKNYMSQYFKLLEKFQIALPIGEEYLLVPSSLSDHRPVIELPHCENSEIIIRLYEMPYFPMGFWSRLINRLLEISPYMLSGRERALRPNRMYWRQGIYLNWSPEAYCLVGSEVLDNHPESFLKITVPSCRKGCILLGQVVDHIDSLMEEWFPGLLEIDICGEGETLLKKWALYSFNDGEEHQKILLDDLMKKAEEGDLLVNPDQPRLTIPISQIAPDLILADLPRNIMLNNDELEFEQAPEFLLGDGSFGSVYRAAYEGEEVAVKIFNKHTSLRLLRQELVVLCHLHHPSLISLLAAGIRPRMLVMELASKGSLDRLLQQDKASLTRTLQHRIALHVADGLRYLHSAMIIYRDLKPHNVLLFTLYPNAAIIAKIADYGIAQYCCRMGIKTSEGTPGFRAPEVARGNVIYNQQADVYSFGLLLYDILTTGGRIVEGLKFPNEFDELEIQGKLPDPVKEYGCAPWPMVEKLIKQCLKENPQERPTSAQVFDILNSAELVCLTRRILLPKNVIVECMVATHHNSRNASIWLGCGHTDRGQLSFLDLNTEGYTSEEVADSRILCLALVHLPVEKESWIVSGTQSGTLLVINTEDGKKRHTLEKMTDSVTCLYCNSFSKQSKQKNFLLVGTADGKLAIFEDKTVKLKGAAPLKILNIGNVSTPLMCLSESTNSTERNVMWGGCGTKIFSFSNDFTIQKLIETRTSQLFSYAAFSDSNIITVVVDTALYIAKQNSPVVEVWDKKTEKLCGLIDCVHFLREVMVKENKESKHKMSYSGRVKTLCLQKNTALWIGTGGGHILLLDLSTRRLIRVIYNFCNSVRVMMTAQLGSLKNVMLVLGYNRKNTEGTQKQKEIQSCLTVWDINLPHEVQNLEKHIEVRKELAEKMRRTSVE

BRD4 = BRD4 (Homo sapiens, UniProt O60885); assay: Biochemical assay BRD4
ABL1 Y253F = ABL1 Y253F (Homo sapiens, UniProt P00519, Y253F); assay: Biochemical kinase assay ABL1 Y253F
HCT116 = assay: Cell Titer Glo cell viability assay HCT116; type: cell-based; settings: Homo sapiens, HCT-116, 72 h, read-out: HCT116 IC50
In short: as §1

HCT116 cells = assay: FACS cell cycle analysis in HCT116 cells; type: cell-based, human; settings: 48 h, 500 nM compound
[1] = tested on: panel of 468 human wild-type and mutant kinases; assay: KINOMEscan kinase profiling, panel of 468 kinases; type: binding; settings: KINOMEscan at 1 μM compound concentration
Jurkat cells = assay: Anti-proliferative activity in Jurkat cells; type: cell-based; settings: Homo sapiens, read-out: IC50 (cytotoxic, anti-proliferative activity)
[2] = biological target: T1, recombinant purified Aurora A protein (Homo sapiens, UniProt O14965); assay: LC-MS/MS covalent labeling of recombinant Aurora A; type: binding; settings: compound at 10 fold excess with recombinant purified Aurora A
T1 sequence (O14965 1-403): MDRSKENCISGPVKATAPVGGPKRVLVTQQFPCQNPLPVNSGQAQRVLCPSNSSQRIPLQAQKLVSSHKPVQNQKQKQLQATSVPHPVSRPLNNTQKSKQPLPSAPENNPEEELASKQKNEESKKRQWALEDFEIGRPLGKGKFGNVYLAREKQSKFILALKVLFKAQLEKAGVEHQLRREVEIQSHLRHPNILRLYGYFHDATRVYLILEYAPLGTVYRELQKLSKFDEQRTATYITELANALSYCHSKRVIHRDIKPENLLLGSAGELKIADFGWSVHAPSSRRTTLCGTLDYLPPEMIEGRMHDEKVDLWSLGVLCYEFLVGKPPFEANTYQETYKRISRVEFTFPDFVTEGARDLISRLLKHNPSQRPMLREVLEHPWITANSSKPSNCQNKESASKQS

Row | SMILES | IC50 (HEK293) [µM] | IC50 (PC3) [µM] | activity against LRRK2 (LRRK2) | activity against BRD4 (BRD4) | IC50 (ABL1 Y253F) [µM] | IC50 (HCT116) [µM] | effect on cell cycle (FACS) (HCT116 cells) | kinome-wide selectivity [1] | IC50 (Jurkat cells) [µM] | labeling of Aurora A by LC-MS/MS [2]
1 | CCC(=O)Nc1ccc(C(=O)Nc2ccc(Nc3ncc4c(n3)N(C)c3ccc(C)cc3C(=O)N4C)cc2)cc1 [compound 2] | ~0.1 | ~0.1 | inactive | inactive | > 10 | ~0.1 | – | – | – | –
2 | C=CC(=O)Nc1ccc(C(=O)Nc2ccc(Nc3ncc4c(n3)N(C)c3ccc(C)cc3C(=O)N4C)cc2)cc1 [compound 1] | 0.25 ± 0.048 | 0.99 ± 1.5 | inactive | inactive | – | – | failed cytokinesis and accumulation of cells that contain 4N DNA (polyploidy) | exclusively on-target activity | 0.37 | no labeling
3 | CCOC(=O)c1[nH]cc2c1NC1=C(C(=O)CCC1)[C@H]2c1cccc(Oc2nc3ccccc3[nH]2)c1 [SAR156497, reference compound] | – | – | – | – | – | – | failed cytokinesis and accumulation of cells that contain 4N DNA (polyploidy) | – | – | –
